High-throughput results deposited in PubChem by Columbia University Molecular Screening Center.
Many of the other results were omitted from the sample, so hits are more common in it than they were.
INS promoter act: TRM-6 insulin promoter activation; TRM-6 cells, insulin promoter eGFP reporter, imaging; plate-scaled: unstimulated 0, stimulated control 100; activation, % at 2 µM; 130,000 compounds, 0.81% hits;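 active = activation at 2 µM above a set limit, confirmed on inspection of the cell images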;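 note: share of cells whose green reporter signal exceeds an intensity cutoff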
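Test system: human fetal islet-derived TRM-6 cells with tamoxifen-inducible insulin promoter–eGFP reporter; schedule: overnight tamoxifen, then two-day compound incubation at 37 °C; measured by: high-content imaging of fixed cells with Hoechst nuclear stain; evaluation: percent cells above green-intensity threshold, converted to percent activation versus plate controls; control set: stimulated and unstimulated wells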
Active calls of the source: *; [ ] = dose if it differs, or a comment.

SMILES | INS promoter act
COc1ccc(-c2cn(/N=C/c3ccc(Cl)cc3Cl)c(N)n2)cc1 | 6
OC(c1ccccc1)(c1ccc(F)cc1)C(c1ccccc1)N1CCOCC1 (centres undefined) | -3
O=c1c(-c2cc3ccccc3o2)[n+]([O-])c2ccccc2n1OCc1ccccn1 | -5
O=C1/C(=C\c2ccco2)SC(=S)N1Cc1ccccc1 | 150*
CCOc1ccccc1-n1c(=O)c2ccccc2c2ccccc2c1=O | -5
Cc1ccnc(NC(=O)CS(=O)(=O)Cc2ccccc2)c1 | 550*
CN(C)CCCNc1ccc(S(N)(=O)=O)cc1[N+](=O)[O-] | -8
COc1cccc(CNC(=O)C2=Cc3cccc(OC)c3OC2)c1 | 0
CCOc1ccccc1NC(=O)COC(=O)CSc1ccc(Cl)cc1 | -8
CCOC(=O)C1CCCN(CCC(=O)Nc2cccc(C)c2)C1 (centres undefined) | 7
O=C(COC(=O)c1cc(Br)ccc1O)Nc1cc(S(=O)(=O)N2CCCC2)ccc1Cl | 9
COc1ccc(OC)c(NC(=O)CSc2nnc(Cn3c(=O)sc4ccccc43)n2C)c1 | -62
Cc1c(C(=O)/C=C/c2cccs2)oc2ccc(F)cc12 | 3
Cc1nn(-c2ccccc2)c(C)c1/C=N/n1c(-c2ccc(Cl)cc2)n[nH]c1=S | 0
CC(C)CN(CC(C)C)C(=O)Nc1ccccc1F | 178
Cc1onc(C(=O)NC(C)c2ccccc2)c1[N+](=O)[O-] (centres undefined) | -6
CCCOC1(NC(=O)c2ccccc2)C(C)=CC(=O)C=C1C | 7
O=C(NC1CCCCC1)C(c1cccs1)N(C(=O)c1ccccn1)c1ccccc1 (centres undefined) | 179
Fc1ccc(NCc2n[nH]c(=S)n2Cc2ccccc2)cc1 | 0
Cc1cc(C)nc(NC(=S)Nc2ccc(Br)cc2Cl)c1 | -7
CCOC(=O)c1c(C)[nH]c(C)c1C(=O)Cn1nnc(-c2ccccc2C)n1 | 40
COc1ccc(OC)c(NC(=O)CN2CCC(C(=O)c3ccc(C)cc3)CC2)c1 | -83
CCCCOC(=O)c1ccc(N/C(=N\S(=O)(=O)c2ccccc2)c2ccccc2)cc1 | -6
C=CCN1C(=O)/C(=C\C=C2\N(C)c3ccccc3C2(C)C)SC1=S | 614*[fluoresces]
O=C(O)C1C2C=CC(O2)C1C(=O)NCc1ccccc1Br (centres undefined) | 0
SMILES | INS promoter act
COc1ccc(CNC(=O)c2nnn(-c3cccc(C(F)(F)F)c3)c2N)cc1 | 0
CC(=O)N(c1ccc2oc(=O)sc2c1)S(=O)(=O)c1cccs1 | 0
CCOc1ccc(NC(=O)C2CCCN(C(=O)NCc3ccccc3)C2)cc1 (centres undefined) | 493*
NC(=O)C(c1ccccc1)C1CCCC1 (centres undefined) | 106
COc1ccc(C2Nc3ccccc3C(=O)N2c2ccccc2)cc1COc1ccccn1 (centres undefined) | 220*
CCn1c(=O)n(CC(=O)Nc2cc(OC)ccc2OC)c(=O)c2ccccc21 | 600*
Cc1ccc(S(=O)(=O)c2c(C)cc(C)nc2Cl)cc1 | 3
O=C(/C=C/c1cccc([N+](=O)[O-])c1)NCCN1CCOCC1 | 7
CCN1CCN(C(=O)Nc2ccccc2OC)CC1 | 7
Cc1nnc(SCC(=O)NCc2ccccc2)[nH]c1=O | 136
Cc1cc(N2CCC(C)CC2)nc(NCc2ccccc2)n1 | 107
CC(C)(C)c1ccc(C(=O)N2CCCCCC2=O)cc1 | 585*
CC(C)C(=O)NC(=S)Nc1ccc(S(=O)(=O)N(C)Cc2ccccc2)cc1 | 0
CCOC(=O)C(=O)/C(=C\N(C)C)c1onc(-c2c(F)cccc2Cl)c1C(=O)OC | 3
COC(=O)c1ccc(CN2CCN(CC=C(C)C)C(CCO)C2)cc1 (centres undefined) | -7
CC(C)(C)C(=O)Nc1cc(C(F)(F)F)ccc1N1CCOCC1 | -14
O=C1CSCN1c1ccc(Cl)cc1 | 0
Brc1cc2c(cc1/C=N/Nc1nc(N3CCCCC3)nc(N3CCCCC3)n1)OCO2 | 0
O=C(C1CCC(CNc2nc(=S)[nH]c3ccccc23)CC1)N1CCN(c2ccc(F)cc2)CC1 (centres undefined) | 8
O=c1c2ccccc2nc2n1C(CSCc1ccc(Cl)cc1Cl)CS2 (centres undefined) | 0
COC(=O)c1cn(CC(=O)N2CCCCCC2)c2ccccc12 | 381
O=C(Cn1cc(C(=O)c2ccco2)c2ccccc21)NCc1ccco1 | 97*
O=C(Cc1ccccc1)N1CCN(C(=O)c2ccco2)CC1 | 529*
Cn1c(SCCOc2ccccc2Cl)nnc1-c1ccncc1 | 538*
CCC(=O)N1CCc2cc(S(=O)(=O)NCCCN(CC)Cc3ccccc3)ccc21 | 0
CC(C)(C)NC(=O)/C=C/c1ccc(C(F)(F)F)cc1 | 322*
